What was measured:
MCF7 = assay: Phototoxicity against human MCF7 cells assessed as reduction in cell viability preincubated for 3 hrs followed by 54 J/cm2 light irradiation and measured after 24 hrs by MTT assay; format: functional, cell-based; settings: MCF7, light or radiation study
How it was run: (§1)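 PS formulated in PBS containing Cremophor EL/1,2-propanediol (10:3, v:v) after THF removal, filtered, with concentration confirmed by UV-Vis. Cells were grown in DMEM with 10% FBS and seeded at 3×10^3 per well overnight. They were incubated with PS for 3 h, irradiated at λ > 590 nm, kept 24 h at 37 °C, then given MTT (0.5 mg/mL, 4 h) with DMSO solubilization and A490 read-out.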

[1] = Induction of singlet oxygen generation in N,N-dimethylformamide assessed as relative rate of DPBF degradation to MB at 1 uM irradiated with 90 mW/cm2 halogen light; format: functional
How it was run: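 Singlet oxygen generation measured with 1,3-diphenylisobenzofuran (DPBF) as scavenger. The decrease in DPBF absorbance at 411 nm was monitored over time during light irradiation, and the photodegradation rate was calculated.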

[2] = Dark toxicity in human SW480 cells assessed as reduction in cell viability after 3 hrs by MTT assay; format: cell-based
[3] = Dark toxicity in human HeLa cells assessed as reduction in cell viability after 3 hrs by MTT assay; format: cell-based
How it was run: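 Compound was formulated with Cremophor EL/1,2-propanediol in PBS, filtered, and its concentration confirmed by UV-Vis. HeLa cells in DMEM with 10% FBS at 37 °C, 5% CO2 were seeded at 3×10^3 cells/well and adhered overnight. Cells were exposed to graded concentrations for 3 h without light, incubated 24 h, then MTT 0.5 mg/mL for 4 h; formazan dissolved in DMSO, A490 read.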

[4] = Absorption property of the compound in chloroform assessed as hypsochromic shift by measuring maximum absorption wavelength by UV-visible spectrophotometric method; format: physicochemical
How it was run: (§2)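 Electronic absorption spectra recorded by UV-visible spectrophotometry at room temperature. Solvents were chloroform, isopropanol, acetonitrile, DMF, and PBS buffer containing 1% Cremophor EL/1,2-propanediol (10:3, v:v). Chloroform data were referenced to the non-halogenated parent dye.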

[5] = Emission property of the compound in chloroform assessed as maximum emission wavelength by fluorescence spectrophotometric method; format: physicochemical
How it was run: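 Fluorescence spectrum recorded in chloroform by fluorescence spectrophotometer at room temperature.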

HeLa = assay: Phototoxicity against human HeLa cells assessed as reduction in cell viability preincubated for 3 hrs followed by 54 J/cm2 light irradiation and measured after 24 hrs by MTT assay; format: functional, cell-based; settings: light or radiation study; how it was run: as §1
SW480 = assay: Phototoxicity against human SW480 cells assessed as reduction in cell viability preincubated for 3 hrs followed by 54 J/cm2 light irradiation and measured after 24 hrs by MTT assay; format: functional, cell-based; settings: SW480, light or radiation study; how it was run: as §1
[6] = Absorption property of the compound in chloroform assessed as absorption coefficient by UV-visible spectrophotometric method; format: physicochemical; how it was run: as §2
[7] = Dark toxicity in human MCF7 cells assessed as reduction in cell viability after 3 hrs by MTT assay; format: cell-based

Row | Structure (SMILES) | IC50 (MCF7) | fold change (FC) [1] | IC50 at 3 h [2] | IC50 at 3 h [3] | Activity [4] | Activity [5] | IC50 (HeLa) | IC50 (SW480) | Activity [6] | IC50 at 3 h [7]
1 | COc1ccc(C2=[N+]3C(=Nc4c(-c5ccccc5)c5c(n4[B-]3(F)F)-c3ccc(OC)cc3CC5)C(c3ccccc3)=C2Br)cc1 | 4.5 µM | 0.17 | > 50 µM | > 50 µM | 692 nm | 724 nm | 0.83 µM | 1.9 µM | 90300 M⁻¹ cm⁻¹ | > 50 µM
2 | Cc1ccc(C2=[N+]3C(=Nc4c(-c5ccccc5)cc(-c5ccc(C)cc5)n4[B-]3(F)F)C(c3ccccc3)=C2Br)cc1 | 2.6 µM | 0.12 | > 50 µM | > 50 µM | 658 nm | 685 nm | 7.2 µM | > 25 µM | 83600 M⁻¹ cm⁻¹ | > 50 µM
3 | COc1ccc2c(c1)CCc1c(-c3ccccc3)c3n(c1-2)[B-](F)(F)[N+]1=C(c2ccc(C)cc2)C(I)=C(c2ccccc2)C1=N3 | 0.41 µM | 0.25 | > 50 µM | > 50 µM | 682 nm | 709 nm | 0.11 µM | 0.66 µM | 110000 M⁻¹ cm⁻¹ | > 50 µM
4 | Cc1ccc(C2=[N+]3C(=Nc4c(-c5ccccc5)c(I)c(-c5ccc(C)s5)n4[B-]3(F)F)C(c3ccccc3)=C2I)s1 | 16.4 µM | 0.36 | > 50 µM | > 50 µM | 732 nm | 768 nm | > 25 µM | > 25 µM | 91300 M⁻¹ cm⁻¹ | > 50 µM
5 | COc1ccc2c(c1)CCc1c(-c3ccccc3)c3n(c1-2)[B-](F)(F)[N+]1=C(c2ccc(C)s2)C(Br)=C(c2ccccc2)C1=N3 | > 25 µM | 0.14 | > 50 µM | > 50 µM | 714 nm | 753 nm | 22.6 µM | > 25 µM | 73700 M⁻¹ cm⁻¹ | > 50 µM
6 | Cc1ccc(C2=[N+]3C(=Nc4c(-c5ccccc5)c(Br)c(-c5ccc(C)cc5)n4[B-]3(F)F)C(c3ccccc3)=C2Br)cc1 | 1.5 µM | 0.22 | > 50 µM | > 50 µM | 658 nm | 685 nm | 4.3 µM | 16.1 µM | 79900 M⁻¹ cm⁻¹ | > 50 µM
7 | Cc1ccc(C2=[N+]3C(=Nc4c(-c5ccccc5)cc(-c5ccc(C)s5)n4[B-]3(F)F)C(c3ccccc3)=C2I)s1 | 7.7 µM | 0.32 | > 50 µM | > 50 µM | 732 nm | 766 nm | 15.6 µM | 20.6 µM | 71700 M⁻¹ cm⁻¹ | > 50 µM
8 | Cc1ccc(C2=[N+]3C(=Nc4c(-c5ccccc5)cc(-c5ccc(C)cc5)n4[B-]3(F)F)C(c3ccccc3)=C2I)cc1 | 1.2 µM | 0.26 | > 50 µM | > 50 µM | 659 nm | 690 nm | 2.6 µM | 12.4 µM | 89600 M⁻¹ cm⁻¹ | > 50 µM
